TRPC6 act: mouse TRPC6 channel activators, primary screen, cell-based, HEK293, membrane potential dye. Short transient receptor potential channel 6 (Mus musculus), Q61143. HEK293-TRPC6 membrane potential dye fluorescence; stronger effect = higher value. B-score at 10 µM. hit rate 0.13% among 310,000. AID 2550, 2010;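 active means B-score of the integrated fluorescence ratio above library mean plus 3 SD, and starting fluorescence ratio within library mean plus 5 SD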;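 further: higher score means more depolarization so channel activation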
Target sequence (Q61143 whole entry, looked up): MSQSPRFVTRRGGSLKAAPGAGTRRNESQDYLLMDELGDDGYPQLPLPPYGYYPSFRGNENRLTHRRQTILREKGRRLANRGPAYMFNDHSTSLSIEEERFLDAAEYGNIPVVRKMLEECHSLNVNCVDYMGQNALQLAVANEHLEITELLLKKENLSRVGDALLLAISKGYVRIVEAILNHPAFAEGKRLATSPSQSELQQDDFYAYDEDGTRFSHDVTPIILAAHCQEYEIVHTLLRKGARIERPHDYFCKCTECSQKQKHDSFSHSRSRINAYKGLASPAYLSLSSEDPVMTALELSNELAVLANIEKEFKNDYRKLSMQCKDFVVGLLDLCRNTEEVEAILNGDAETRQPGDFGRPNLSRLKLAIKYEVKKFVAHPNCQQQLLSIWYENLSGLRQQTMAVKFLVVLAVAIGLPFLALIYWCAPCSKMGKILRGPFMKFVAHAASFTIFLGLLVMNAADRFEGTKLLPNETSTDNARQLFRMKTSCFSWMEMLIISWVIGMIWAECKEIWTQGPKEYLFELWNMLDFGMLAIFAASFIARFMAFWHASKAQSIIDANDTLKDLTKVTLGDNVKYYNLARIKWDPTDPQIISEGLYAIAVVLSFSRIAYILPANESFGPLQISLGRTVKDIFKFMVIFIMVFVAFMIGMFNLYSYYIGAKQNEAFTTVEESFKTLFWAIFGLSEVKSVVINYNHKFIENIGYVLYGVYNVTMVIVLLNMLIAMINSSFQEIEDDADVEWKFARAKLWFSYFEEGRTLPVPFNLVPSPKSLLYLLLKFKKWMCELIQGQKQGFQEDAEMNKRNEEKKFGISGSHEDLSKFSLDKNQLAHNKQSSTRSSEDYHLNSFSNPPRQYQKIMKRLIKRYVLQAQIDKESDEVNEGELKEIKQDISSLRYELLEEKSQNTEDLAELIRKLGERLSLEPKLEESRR
TRPC6 inhibitor: mouse TRPC6 channel inhibitors, primary screen, cell-based, HEK293, membrane potential dye; ACh-evoked depolarization; stronger effect = lower value; B-score at 10 µM; hit rate 1.1% among 310,000; AID 2553, 2010;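 active means B-score under library mean minus 3 SD, initial fluorescence not abnormally high, positive integrated signal ratio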;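 further: B-score derived from integrated fluorescence ratio over the kinetic read; more negative B-score means stronger inhibition of depolarization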
TRPC4 block: inhibitors of mouse TRPC4 channel, primary screen, Fluo4 calcium, HEK293 TRPC4beta/mu-opioid cells. DAMGO-evoked Fluo4 calcium flux; stronger effect = lower value. AID 2247, 2010. hit rate 0.39% among 300,000. B-score at 10 µM;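 active means B-score over 3 SD under the library average, no early fluorescence shift, positive overall ratio signal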
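System: stable TRPC4beta/mu-opioid receptor HEK293 cells; Dosing: single-point compound dosing; Measured by: Fluo4 Ca2+ flux fluorescence; Read-out basis: per-well B score of integrated baseline-normalized Fluo4 ratio.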
Kir21 block: inhibitors of mouse Kir2.1 inward-rectifier potassium channel; Inward rectifier potassium channel 2 (Mus musculus), P35561; HEK293-Kir2.1, FluxOR thallium flux fluorescence; stronger effect = lower value; B-score at 10 µM; hit rate 0.85% among 310,000;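 active means fluorescence ratio B-score at or below minus 3 SD of library scores, with starting-brightness B-score within 2 SD, cut at about -4.2 in these data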;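 further: channel flux triggered by added potassium and thallium sulfate stimulus; B-score of peak minus minimum fluorescence over baseline after thallium stimulus; more negative B-score means stronger Kir2.1 block with less thallium influx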
TRPC4 agonist: activators of mouse TRPC4 channel, primary screen, Fluo4 calcium, HEK293 TRPC4beta/mu-opioid cells | Short transient receptor potential channel 4 (Mus musculus), Q9QUQ5 | Fluo4 calcium fluorescence; stronger effect = higher value | B-score at 10 µM | hit rate 0.49% among 310,000 | AID 2237, 2010;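 active means B-score above 5 SD of library B-scores, and initial fluorescence ratio not above library mean plus 5 SD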;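 further: positive B-score marks a calcium rise read as TRPC4 activation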
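Test system: HEK293 cells stably co-expressing mouse TRPC4beta and mu-opioid receptor | Schedule: Fluo4 dye loading 45 min at room temperature, 110 s recording | Measured by: Kinetic Fluo4 calcium fluorescence, 5 s baseline at 1 Hz | Evaluation: B score of integrated ratio | Controls: Buffer (low) and maximal DAMGO (high)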
TRPC4 PAM: positive allosteric modulators of TRPC4, primary screen, cell-based, mouse TRPC4beta, HEK293 mu-opioid, Fluo-4 calcium; Short transient receptor potential channel 4 (Mus musculus), Q9QUQ5; DAMGO EC20, Fluo-4 Ca2+ flux; stronger effect = higher value; B-score at 10 µM; hit rate 0.42% among 310,000;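 active means B-score of calcium response area above 5 SD of library B-scores, with initial fluorescence ratio within 5 SD of library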
Hits are given with their value. Compounds with a hit are over-represented: about 2.9% of the library has one in this group of screens.

Results for COC(=O)CSc1nc2ccccn2c(=O)c1C=O ?
TRPC6 act: inactive; TRPC6 inhibitor: inactive; TRPC4 block: -6; Kir21 block: inactive; TRPC4 agonist: inactive; TRPC4 PAM: inactive

Results for COc1cccc(CN2CCN(C(=O)c3cccc(OC)c3)CC2)c1 ?
TRPC6 act: inactive; TRPC6 inhibitor: inactive; TRPC4 block: inactive; Kir21 block: inactive; TRPC4 agonist: inactive; TRPC4 PAM: inactive

Results for CCOC(=O)C1CCCN(C2=C(NS(=O)(=O)c3ccc(Br)cc3)C(=O)c3ccccc3C2=O)C1 (stereo not given) ?
TRPC6 act: inactive; TRPC6 inhibitor: inactive; TRPC4 block: inactive; Kir21 block: inactive; TRPC4 agonist: inactive; TRPC4 PAM: inactive

What do the screens show for `CCSc1nnc(Cn2c(=O)sc3ccccc32)n1C`?
TRPC6 act: inactive; TRPC6 inhibitor: inactive; TRPC4 block: inactive; Kir21 block: inactive; TRPC4 agonist: inactive; TRPC4 PAM: inactive

Results for CC(=O)N(Cc1ccc(Br)cc1)c1cccc(C)c1C ?
TRPC6 act: inactive; TRPC6 inhibitor: inactive; TRPC4 block: inactive; Kir21 block: -4.9; TRPC4 agonist: inactive; TRPC4 PAM: inactive

How did CCn1c(/C=C/Nc2ccccc2)[n+](CC)c2cc(Cl)c(Cl)cc21 do in these assays?
TRPC6 act: inactive; TRPC6 inhibitor: inactive; TRPC4 block: inactive; Kir21 block: -7; TRPC4 agonist: inactive; TRPC4 PAM: inactive

What do the screens show for `O=[N+]([O-])c1cccc(-c2ccc(CN3CCCCC3)o2)c1`?
TRPC6 act: inactive; TRPC6 inhibitor: inactive; TRPC4 block: inactive; Kir21 block: inactive; TRPC4 agonist: inactive; TRPC4 PAM: 13

What do the screens show for `O=C(CSc1nccn1-c1ccc(Cl)cc1)NCc1ccc2c(c1)OCO2`?
TRPC6 act: inactive; TRPC6 inhibitor: inactive; TRPC4 block: inactive; Kir21 block: -4.5; TRPC4 agonist: inactive; TRPC4 PAM: inactive

Results for COCCN(C(=O)CSc1nc2ccc(Cl)cc2[nH]1)c1c(N)n(Cc2ccccc2)c(=O)[nH]c1=O ?
TRPC6 act: inactive; TRPC6 inhibitor: inactive; TRPC4 block: -5; Kir21 block: inactive; TRPC4 agonist: inactive; TRPC4 PAM: inactive

How did CC(=O)C1=C(c2ccccc2)NC(=S)NC1c1cc(Cl)c(OC(C)C)c(Cl)c1 (stereo not given) do in these assays?
TRPC6 act: inactive; TRPC6 inhibitor: inactive; TRPC4 block: inactive; Kir21 block: inactive; TRPC4 agonist: inactive; TRPC4 PAM: 12

Results for Cc1ccc(-n2c3c(cc(C(=O)NCc4ccco4)c2=O)C(=O)CCC3)cc1 ?
TRPC6 act: inactive; TRPC6 inhibitor: inactive; TRPC4 block: inactive; Kir21 block: inactive; TRPC4 agonist: inactive; TRPC4 PAM: inactive

Results for CCOC(=O)c1nn(-c2ccc(F)cc2)c(=O)cc1OCC(=O)N1CCN(c2ccccc2)CC1 ?
TRPC6 act: inactive; TRPC6 inhibitor: inactive; TRPC4 block: inactive; Kir21 block: inactive; TRPC4 agonist: inactive; TRPC4 PAM: inactive

What do the screens show for `CC1CCN(CCCOc2ccc(Br)cc2Cl)CC1`?
TRPC6 act: inactive; TRPC6 inhibitor: inactive; TRPC4 block: inactive; Kir21 block: -7.6; TRPC4 agonist: inactive; TRPC4 PAM: inactive

Results for CCc1ccc(NC2=NCC(c3ccccc3)S2)cc1 (stereo not given) ?
TRPC6 act: inactive; TRPC6 inhibitor: inactive; TRPC4 block: inactive; Kir21 block: inactive; TRPC4 agonist: inactive; TRPC4 PAM: 12

How did CCCCN(C)CCCNC(=O)C1CCC(CNS(=O)(=O)c2c(C)cc(C)cc2C)CC1 (stereo not given) do in these assays?
TRPC6 act: inactive; TRPC6 inhibitor: inactive; TRPC4 block: inactive; Kir21 block: inactive; TRPC4 agonist: inactive; TRPC4 PAM: 12

What do the screens show for `CC(=O)N1CCN(c2ccc(OC[C@H]3CO[C@](Cn4ccnc4)(c4ccc(Cl)cc4Cl)O3)cc2)CC1`?
TRPC6 act: inactive; TRPC6 inhibitor: inactive; TRPC4 block: inactive; TRPC4 agonist: 52; TRPC4 PAM: inactive

What do the screens show for `Cc1cc(N2CCCCC2)nc2ccccc12`?
TRPC6 act: inactive; TRPC6 inhibitor: inactive; TRPC4 block: -6; Kir21 block: inactive; TRPC4 agonist: inactive; TRPC4 PAM: inactive

How did COc1cc(C(=O)NCC2(N(C)C)CCCCC2)ccc1OCc1ccccc1 do in these assays?
TRPC6 act: inactive; TRPC6 inhibitor: inactive; TRPC4 block: inactive; Kir21 block: inactive; TRPC4 agonist: inactive; TRPC4 PAM: inactive

How did O=C(CSc1nn(-c2ccccc2)c(=S)s1)Nn1cnnc1 do in these assays?
TRPC6 act: inactive; TRPC6 inhibitor: inactive; TRPC4 block: inactive; Kir21 block: inactive; TRPC4 agonist: inactive; TRPC4 PAM: inactive

What do the screens show for `NC(=O)COC(=O)Cc1coc2cc3c(cc12)CCC3`?
TRPC6 act: inactive; TRPC6 inhibitor: inactive; TRPC4 block: inactive; Kir21 block: inactive; TRPC4 agonist: inactive; TRPC4 PAM: inactive

Results for CN(C)C(CNc1ncnc2sc3c(c12)CCCC3)c1ccco1 (stereo not given) ?
TRPC6 act: inactive; TRPC6 inhibitor: inactive; TRPC4 block: inactive; Kir21 block: inactive; TRPC4 agonist: 121; TRPC4 PAM: inactive

Results for CCOC(=O)N1CCC(N2Cc3cccc(C(=O)NCc4ccccc4OC)c3C2=O)CC1 ?
TRPC6 act: inactive; TRPC6 inhibitor: -7.35; TRPC4 block: inactive; Kir21 block: inactive; TRPC4 agonist: inactive; TRPC4 PAM: inactive

What do the screens show for `Cc1cc(Br)c(NC(=O)CN(C)CCOc2ccccc2)c(Br)c1`?
TRPC6 act: inactive; TRPC6 inhibitor: inactive; TRPC4 block: -6; Kir21 block: inactive; TRPC4 agonist: inactive; TRPC4 PAM: inactive

What do the screens show for `Cc1ccc(NC(=O)NNC(=O)CN2C(=O)COc3ccccc32)cc1`?
TRPC6 act: inactive; TRPC6 inhibitor: inactive; TRPC4 block: inactive; Kir21 block: inactive; TRPC4 agonist: inactive; TRPC4 PAM: inactive

Results for Clc1cccc(Cl)c1CNc1ccc(N2CCCC2)cc1 ?
TRPC6 act: inactive; TRPC6 inhibitor: inactive; TRPC4 block: inactive; Kir21 block: inactive; TRPC4 agonist: inactive; TRPC4 PAM: inactive

What do the screens show for `Cc1ccc2c(C)c(C(=O)N3CCN(c4cnccn4)CC3)oc2c1C`?
TRPC6 act: inactive; TRPC6 inhibitor: inactive; TRPC4 block: inactive; Kir21 block: inactive; TRPC4 agonist: inactive; TRPC4 PAM: inactive

What do the screens show for `CC(C)c1ccccc1NC(=O)COC(=O)Cc1c[nH]c2ccccc12`?
TRPC6 act: inactive; TRPC6 inhibitor: inactive; TRPC4 block: inactive; Kir21 block: -5.4; TRPC4 agonist: inactive; TRPC4 PAM: inactive

Screening results: PubChem BioAssay, Johns Hopkins Ion Channel Center
